Results on 14 compounds are retold here after ChEMBL document CHEMBL3045248, “Stereoselective synthesis and antifungal activities of (E)-alpha-(methoxyimino)benzeneacetate derivatives containing 1,3,5-substituted pyrazole ring” (2006).

What all share (format): functional
In assay [1] the test system is Botryosphaeria berengeriana. In words: Fungicidal activity against Botryosphaeria berengeriana assessed as inhibition of mycelial elongation at 50 ug/mL incubated for 48 hr. The gist of the method: (§1)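 Poisoned-food plate assay on potato glucose agar: DMF stock of 500 mg/L mixed 1:9 into molten medium at 50 °C, poured and set, then seeded with a 4 mm mycelial disk. Plates inverted, incubated 28 °C for 48 h. Water as blank control. Colony radius (mm) measured, triplicate; inhibition I = [(C − T)/C] × 100% versus control radius. Field isolates from crops.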

For another assay, the system named is Fusarium graminearum. In words: Fungicidal activity against Fusarium graminearum assessed as inhibition of mycelial elongation at 50 ug/mL incubated for 48 hr. The gist of the method:
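Field isolate of G. zeae taken from crops. A 500 mg/L DMF stock (1 mL) was mixed with 9 mL molten potato glucose agar at 50 °C and poured into plates. A 4 mm mycelial disk was placed on each plate, which was inverted and kept at 28 °C for 48 h. Water served as the blank. Colony radius was measured in triplicate, and inhibition was calculated as (C−T)/C×100%.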

For another assay, the system named is Bipolaris maydis. In words: Fungicidal activity against Cochliobolus heterostrophus assessed as inhibition of mycelial elongation at 50 ug/mL incubated for 48 hr. The gist of the method:
as §1

The subject of a further assay is Botrytis cinerea. In words: Fungicidal activity against Botryotinia fuckeliana assessed as inhibition of mycelial elongation at 50 ug/mL incubated for 48 hr. The gist of the method: as §1
For another assay, the system named is Rhizoctonia solani. Briefly: Fungicidal activity against Rhizoctonia solani assessed as inhibition of mycelial elongation at 50 ug/mL incubated for 48 hr. The gist of the method: as §1

Take `CO/N=C(/C(=O)OC)c1ccccc1CO/N=C/c1c(C)nn(C)c1Oc1ccccc1C`: the inhibition (commonly how much of the control response was suppressed) at 50 µg/mL is 76.5% in assay [1]; 53.1% in the assay on Fusarium graminearum; 72.7% in the assay with Bipolaris maydis; 80.8% in the assay on Botrytis cinerea; 83.7% in the assay on Rhizoctonia solani.

Turning to `CO/N=C(/C(=O)OC)c1ccccc1COc1ccccc1C` [KRESOXIM-METHYL], the inhibition at 50 µg/mL in assay [1] is 98.5%; in the assay on Fusarium graminearum, 96.8%; in the assay on Bipolaris maydis, 90.6%; in the assay on Botrytis cinerea, 97.2%; in the assay with Rhizoctonia solani, 66.1%.

Turning to `CCCOc1c(/C=N/OCc2ccccc2/C(=N\OC)C(=O)OC)c(C)nn1C`, the inhibition at 50 µg/mL in assay [1] was 93.8%; with Fusarium graminearum it was 78.4%; in the assay on Bipolaris maydis, 85%; in the assay on Botrytis cinerea, 87.1%; in the assay on Rhizoctonia solani, 87.8%.

As for `CO/N=C(/C(=O)OC)c1ccccc1CO/N=C/c1c(C)nn(C)c1Oc1ccc(C)cc1`, the inhibition at 50 µg/mL in assay [1] came to 88.2%; in the assay with Fusarium graminearum, 50%; in the assay with Bipolaris maydis, 72.7%; in the assay with Botrytis cinerea, 80.8%; in the assay with Rhizoctonia solani, 90.2%.

As for `CCOc1c(/C=N/OCc2ccccc2/C(=N\OC)C(=O)OC)c(C)nn1C`, the inhibition at 50 µg/mL in assay [1] amounted to 100%; with Fusarium graminearum, 90.5%; with Bipolaris maydis, 92.6%; with Botrytis cinerea it was 96.8%; with Rhizoctonia solani, 92.5%.

Consider `CO/N=C(/C(=O)OC)c1ccccc1CO/N=C/c1c(C)nn(C)c1OCC(F)(F)F`, for which the inhibition at 50 µg/mL in assay [1] was determined as 95.5%; with Fusarium graminearum it was 80%; with Bipolaris maydis it was 90.9%; in the assay on Botrytis cinerea, 100%; in the assay with Rhizoctonia solani, 91.8%.

With `CO/N=C(/C(=O)OC)c1ccccc1CO/N=C/c1c(C)nn(C)c1Oc1ccccc1F`, the inhibition at 50 µg/mL was 88.2% in assay [1]; 50% in the assay on Fusarium graminearum; 68.2% in the assay with Bipolaris maydis; 84.6% in the assay on Botrytis cinerea; 83.7% in the assay on Rhizoctonia solani.

As to `CO/N=C(/C(=O)OC)c1ccccc1CO/N=C/c1c(C)nn(C)c1Oc1ccc(Cl)cc1`, the inhibition at 50 µg/mL in assay [1] came out at 92.6%; in the assay with Fusarium graminearum it was 80%; in the assay with Bipolaris maydis, 92.9%; in the assay with Botrytis cinerea, 100%; with Rhizoctonia solani, 100%.

In the case of `CO/N=C(/C(=O)OC)c1ccccc1CO/N=C/c1c(C)nn(C)c1Oc1ccc(Cl)cc1Cl`, the inhibition at 50 µg/mL in assay [1] was determined as 96.3%; in the assay on Fusarium graminearum, 88.6%; in the assay with Bipolaris maydis it was 92.9%; in the assay on Botrytis cinerea, 100%; with Rhizoctonia solani it was 99%.

Take `CO/N=C(/C(=O)OC)c1ccccc1CO/N=C/c1c(C)nn(C)c1OC`: the inhibition at 50 µg/mL was 100% in assay [1]; 79.4% in the assay on Fusarium graminearum; 86.7% in the assay on Bipolaris maydis; 85.4% with Botrytis cinerea; 82.7% in the assay on Rhizoctonia solani.

Regarding `CO/N=C(/C(=O)OC)c1ccccc1CO/N=C/c1c(C)nn(C)c1Oc1cccc([N+](=O)[O-])c1`, the inhibition at 50 µg/mL in assay [1] was 77.8%; with Fusarium graminearum, 62.9%; in the assay on Bipolaris maydis, 64.3%; in the assay on Botrytis cinerea it was 98.8%; in the assay with Rhizoctonia solani, 91.6%.

In the case of `CO/N=C(/C(=O)OC)c1ccccc1CO/N=C/c1c(C)nn(C)c1Oc1ccc(F)cc1`, the inhibition at 50 µg/mL is 100% in assay [1]; 59.4% with Fusarium graminearum; 86.4% in the assay with Bipolaris maydis; 88.5% in the assay on Botrytis cinerea; 90.2% in the assay on Rhizoctonia solani.

Take `CO/N=C(/C(=O)OC)c1ccccc1CO/N=C/c1c(C)nn(C)c1Oc1cccc(C(F)(F)F)c1`: the inhibition at 50 µg/mL worked out at 88.2% in assay [1]; 68.8% in the assay with Fusarium graminearum; 68.2% in the assay with Bipolaris maydis; 92.3% in the assay with Botrytis cinerea; 83.7% in the assay on Rhizoctonia solani.

Regarding `CO/N=C(/C(=O)OC)c1ccccc1CO/N=C/c1c(C)nn(C)c1Oc1cccc(C)c1`, the inhibition at 50 µg/mL is 100% in assay [1]; 96.9% in the assay with Fusarium graminearum; 81.8% in the assay on Bipolaris maydis; 80.8% in the assay with Botrytis cinerea; 88% in the assay on Rhizoctonia solani.
